In ChEMBL document CHEMBL1130095, “Synthesis of analogs of 2-methoxyestradiol with enhanced inhibitory effects on tubulin polymerization and cancer cell growth” (J Med Chem, 1997):

test system: DU-145; experiment: The In vitro cytotoxicity value corresponding to 50% growth inhibition against DU-145 (prostate) cell line.; assay type: functional; settings: Homo sapiens

Compound	GI50
CCOc1cc2c(cc1O)C(N)C[C@@H]1[C@@H]2CC[C@]2(C)[C@@H](O)CC[C@@H]12 (some centres not stated)	> 100 µM
CCOc1cc2c(cc1O)/C(=N\NS(=O)(=O)c1ccc(C)cc1)C[C@@H]1[C@@H]2CC[C@]2(C)[C@@H](O)CC[C@@H]12	15 µM
CC#Cc1cc2c(cc1O)CC[C@@H]1[C@@H]2CC[C@]2(C)[C@@H](O)CC[C@@H]12	3.6 µM
CCOc1cc2c(c(OCC)c1O)CC[C@@H]1[C@@H]2CC[C@]2(C)[C@@H](O)CC[C@@H]12	3.3 µM
CC(=O)Oc1cc2c(cc1OC(C)=O)[C@H]1CC[C@]3(C)[C@@H](OC(C)=O)CC[C@H]3[C@@H]1CC2	3.2 µM

test system: HCT-116; experiment: In vitro cytotoxicity value corresponding to 50% growth inhibition against HCT116 (colon) cell line.; assay type: functional; settings: Homo sapiens

Compound	GI50
CCOc1cc2c(cc1O)C(N)C[C@@H]1[C@@H]2CC[C@]2(C)[C@@H](O)CC[C@@H]12 (some centres not stated)	40 µM
CCOc1cc2c(cc1O)/C(=N\NS(=O)(=O)c1ccc(C)cc1)C[C@@H]1[C@@H]2CC[C@]2(C)[C@@H](O)CC[C@@H]12	6.7 µM
CC#Cc1cc2c(cc1O)CC[C@@H]1[C@@H]2CC[C@]2(C)[C@@H](O)CC[C@@H]12	0.48 µM
CCOc1cc2c(c(OCC)c1O)CC[C@@H]1[C@@H]2CC[C@]2(C)[C@@H](O)CC[C@@H]12	0.8 µM
CC(=O)Oc1cc2c(cc1OC(C)=O)[C@H]1CC[C@]3(C)[C@@H](OC(C)=O)CC[C@H]3[C@@H]1CC2	5.1 µM

test system: HOP-62; experiment: In vitro cytotoxicity value corresponding to 50% growth inhibition against HOP-62(non small cell lung) cell line.; assay type: functional; settings: Homo sapiens

Compound	GI50
CCOc1cc2c(cc1O)C(N)C[C@@H]1[C@@H]2CC[C@]2(C)[C@@H](O)CC[C@@H]12 (some centres not stated)	26 µM
CCOc1cc2c(cc1O)/C(=N\NS(=O)(=O)c1ccc(C)cc1)C[C@@H]1[C@@H]2CC[C@]2(C)[C@@H](O)CC[C@@H]12	5.1 µM
CC#Cc1cc2c(cc1O)CC[C@@H]1[C@@H]2CC[C@]2(C)[C@@H](O)CC[C@@H]12	1.7 µM
CCOc1cc2c(c(OCC)c1O)CC[C@@H]1[C@@H]2CC[C@]2(C)[C@@H](O)CC[C@@H]12	1.3 µM
CC(=O)Oc1cc2c(cc1OC(C)=O)[C@H]1CC[C@]3(C)[C@@H](OC(C)=O)CC[C@H]3[C@@H]1CC2	4.8 µM

test system: Panel (Carcinoma cell lines); experiment: Mean graph midpoint for growth inhibition of all human cancer cell lines; assay type: functional; settings: not given

GI50	Compound
40 µM	CCOc1cc2c(cc1O)C(N)C[C@@H]1[C@@H]2CC[C@]2(C)[C@@H](O)CC[C@@H]12 (some centres not stated)
1.7 µM	CC#Cc1cc2c(cc1O)CC[C@@H]1[C@@H]2CC[C@]2(C)[C@@H](O)CC[C@@H]12
2.7 µM	CCOc1cc2c(c(OCC)c1O)CC[C@@H]1[C@@H]2CC[C@]2(C)[C@@H](O)CC[C@@H]12
3.7 µM	CC(=O)Oc1cc2c(cc1OC(C)=O)[C@H]1CC[C@]3(C)[C@@H](OC(C)=O)CC[C@H]3[C@@H]1CC2

Compound	GI50
CCOc1cc2c(cc1O)/C(=N\NS(=O)(=O)c1ccc(C)cc1)C[C@@H]1[C@@H]2CC[C@]2(C)[C@@H](O)CC[C@@H]12	6.2 µM

test system: MDA-MB-435; experiment: In vitro cytotoxicity value corresponding to 50% growth inhibition against MDA-MB-435 (breast) cell line.; assay type: functional; settings: Homo sapiens

Compound	GI50
CCOc1cc2c(cc1O)C(N)C[C@@H]1[C@@H]2CC[C@]2(C)[C@@H](O)CC[C@@H]12 (some centres not stated)	16 µM
CC#Cc1cc2c(cc1O)CC[C@@H]1[C@@H]2CC[C@]2(C)[C@@H](O)CC[C@@H]12	0.13 µM
CCOc1cc2c(c(OCC)c1O)CC[C@@H]1[C@@H]2CC[C@]2(C)[C@@H](O)CC[C@@H]12	0.2 µM
CC(=O)Oc1cc2c(cc1OC(C)=O)[C@H]1CC[C@]3(C)[C@@H](OC(C)=O)CC[C@H]3[C@@H]1CC2	0.32 µM

test system: OVCAR-3; experiment: In vitro cytotoxicity value corresponding to 50% growth inhibition against OVCAR-3 (ovarian) cell line.; assay type: functional; settings: Homo sapiens

Compound	GI50
CCOc1cc2c(cc1O)C(N)C[C@@H]1[C@@H]2CC[C@]2(C)[C@@H](O)CC[C@@H]12 (some centres not stated)	45 µM
CCOc1cc2c(cc1O)/C(=N\NS(=O)(=O)c1ccc(C)cc1)C[C@@H]1[C@@H]2CC[C@]2(C)[C@@H](O)CC[C@@H]12	3.2 µM
CC#Cc1cc2c(cc1O)CC[C@@H]1[C@@H]2CC[C@]2(C)[C@@H](O)CC[C@@H]12	0.34 µM
CCOc1cc2c(c(OCC)c1O)CC[C@@H]1[C@@H]2CC[C@]2(C)[C@@H](O)CC[C@@H]12	0.09 µM
CC(=O)Oc1cc2c(cc1OC(C)=O)[C@H]1CC[C@]3(C)[C@@H](OC(C)=O)CC[C@H]3[C@@H]1CC2	6.4 µM

test system: SF-539; experiment: The In vitro cytotoxicity corresponding to 50% growth inhibition against […] (central nervous system) cell line.; assay type: functional; settings: Homo sapiens

Compound	GI50
CCOc1cc2c(cc1O)/C(=N\NS(=O)(=O)c1ccc(C)cc1)C[C@@H]1[C@@H]2CC[C@]2(C)[C@@H](O)CC[C@@H]12	3.5 µM
CC#Cc1cc2c(cc1O)CC[C@@H]1[C@@H]2CC[C@]2(C)[C@@H](O)CC[C@@H]12	0.95 µM
CC(=O)Oc1cc2c(cc1OC(C)=O)[C@H]1CC[C@]3(C)[C@@H](OC(C)=O)CC[C@H]3[C@@H]1CC2	3.5 µM

test system: SN12C; experiment: In vitro cytotoxicity value corresponding to 50% growth inhibition against SN12C (renal) cell line.; assay type: functional; settings: Homo sapiens

Compound	GI50
CCOc1cc2c(cc1O)C(N)C[C@@H]1[C@@H]2CC[C@]2(C)[C@@H](O)CC[C@@H]12 (some centres not stated)	59 µM
CCOc1cc2c(cc1O)/C(=N\NS(=O)(=O)c1ccc(C)cc1)C[C@@H]1[C@@H]2CC[C@]2(C)[C@@H](O)CC[C@@H]12	12 µM
CC#Cc1cc2c(cc1O)CC[C@@H]1[C@@H]2CC[C@]2(C)[C@@H](O)CC[C@@H]12	6.9 µM
CCOc1cc2c(c(OCC)c1O)CC[C@@H]1[C@@H]2CC[C@]2(C)[C@@H](O)CC[C@@H]12	4.8 µM
CC(=O)Oc1cc2c(cc1OC(C)=O)[C@H]1CC[C@]3(C)[C@@H](OC(C)=O)CC[C@H]3[C@@H]1CC2	5.1 µM

molecular target: Tubulin (Bos taurus, UniProt Q6B856+Q862L2+Q862F3); experiment: Evaluated for inhibition of tubulin polymerization.; assay type: functional; settings: not given
How it was run: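 Electrophoretically homogeneous bovine brain tubulin at 1.2 mg/mL (12 µM), preincubated at 26 °C with varying compound concentrations, then chilled on ice before GTP was added. Assembly was followed at 26 °C by turbidity at 350 nm, and the extent was read at 20 min. IC50 was derived graphically from at least two independent assays.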

IC50	Compound
> 40 µM	CCOc1cc2c(cc1O)C(N)C[C@@H]1[C@@H]2CC[C@]2(C)[C@@H](O)CC[C@@H]12 (some centres not stated)
4.8 µM	CC#Cc1cc2c(cc1O)CC[C@@H]1[C@@H]2CC[C@]2(C)[C@@H](O)CC[C@@H]12
8.8 µM	CCOc1cc2c(c(OCC)c1O)CC[C@@H]1[C@@H]2CC[C@]2(C)[C@@H](O)CC[C@@H]12
> 40 µM	CC(=O)Oc1cc2c(cc1OC(C)=O)[C@H]1CC[C@]3(C)[C@@H](OC(C)=O)CC[C@H]3[C@@H]1CC2

Compound	IC50
CCOc1cc2c(cc1O)/C(=N\NS(=O)(=O)c1ccc(C)cc1)C[C@@H]1[C@@H]2CC[C@]2(C)[C@@H](O)CC[C@@H]12	> 40 µM

molecular target: Tubulin beta chain (Bos taurus) (UniProt Q6B856); experiment: Evaluated for % inhibition of colchicine binding to tubulin.; parameters: concentration or dose not given beside the values; settings: concentration not given here
Sequence (Q6B856 whole entry): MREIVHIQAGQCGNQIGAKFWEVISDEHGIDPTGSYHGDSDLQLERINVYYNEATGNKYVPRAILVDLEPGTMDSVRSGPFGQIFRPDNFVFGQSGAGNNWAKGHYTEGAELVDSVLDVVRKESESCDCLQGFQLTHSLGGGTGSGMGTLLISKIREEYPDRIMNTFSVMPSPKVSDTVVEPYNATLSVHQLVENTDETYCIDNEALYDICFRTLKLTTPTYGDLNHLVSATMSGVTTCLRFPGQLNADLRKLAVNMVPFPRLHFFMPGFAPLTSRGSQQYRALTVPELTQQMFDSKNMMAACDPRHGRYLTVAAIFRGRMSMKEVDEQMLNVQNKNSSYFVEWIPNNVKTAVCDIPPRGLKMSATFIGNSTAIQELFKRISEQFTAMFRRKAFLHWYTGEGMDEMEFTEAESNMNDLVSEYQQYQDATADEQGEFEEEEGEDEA
How it was run: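 Mixtures held 1.0 µM bovine brain tubulin (0.1 mg/mL), 5.0 µM [³H]colchicine and 50 µM inhibitor, incubated 10 min at 37 °C. Bound-colchicine inhibition is given as percent, from triplicate samples in each experiment.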

inhibition	Compound
11%	CC#Cc1cc2c(cc1O)CC[C@@H]1[C@@H]2CC[C@]2(C)[C@@H](O)CC[C@@H]12
1.5%	CCOc1cc2c(c(OCC)c1O)CC[C@@H]1[C@@H]2CC[C@]2(C)[C@@H](O)CC[C@@H]12

test system: UACC-62; experiment: In vitro cytotoxicity value corresponding to 50% growth inhibition against UACC-62(melanoma) cell line.; assay type: functional; settings: Homo sapiens

Compound	GI50
CCOc1cc2c(cc1O)C(N)C[C@@H]1[C@@H]2CC[C@]2(C)[C@@H](O)CC[C@@H]12 (some centres not stated)	19 µM
CC#Cc1cc2c(cc1O)CC[C@@H]1[C@@H]2CC[C@]2(C)[C@@H](O)CC[C@@H]12	0.5 µM
CC(=O)Oc1cc2c(cc1OC(C)=O)[C@H]1CC[C@]3(C)[C@@H](OC(C)=O)CC[C@H]3[C@@H]1CC2	2.5 µM
